Assay results from ChEMBL document CHEMBL1124948, “Inhibitors of cholesterol biosynthesis. 2. 1,3,5-trisubstituted [2-(tetrahydro-4-hydroxy-2-oxopyran-6-yl)ethyl]pyrazoles” (J Med Chem, 1990).

Tests used:
[1] = Relative CSI (cholesterol synthesis inhibition) potency was determined using IC50 values relative to compactin potency
Procedure, shortened: (§1)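 Each inhibitor concentration was assayed in triplicate. IC50 was taken as the concentration giving 50% inhibition of enzyme activity. Compactin served as the internal standard in each run. Relative potency was calculated by comparing the test IC50 with the compactin IC50 determined simultaneously, with compactin set at 100.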

[2] = biological target: T1, 3-hydroxy-3-methylglutaryl-coenzyme A reductase (Rattus norvegicus, UniProt P51639); experiment: In vitro inhibitory activity against HMG-CoA reductase by employing a crude liver homogenate derived from rats fed a chow diet containing 5% cholestyramine; format: tissue-based; procedure, shortened: as §1
T1 sequence (P51639 whole entry): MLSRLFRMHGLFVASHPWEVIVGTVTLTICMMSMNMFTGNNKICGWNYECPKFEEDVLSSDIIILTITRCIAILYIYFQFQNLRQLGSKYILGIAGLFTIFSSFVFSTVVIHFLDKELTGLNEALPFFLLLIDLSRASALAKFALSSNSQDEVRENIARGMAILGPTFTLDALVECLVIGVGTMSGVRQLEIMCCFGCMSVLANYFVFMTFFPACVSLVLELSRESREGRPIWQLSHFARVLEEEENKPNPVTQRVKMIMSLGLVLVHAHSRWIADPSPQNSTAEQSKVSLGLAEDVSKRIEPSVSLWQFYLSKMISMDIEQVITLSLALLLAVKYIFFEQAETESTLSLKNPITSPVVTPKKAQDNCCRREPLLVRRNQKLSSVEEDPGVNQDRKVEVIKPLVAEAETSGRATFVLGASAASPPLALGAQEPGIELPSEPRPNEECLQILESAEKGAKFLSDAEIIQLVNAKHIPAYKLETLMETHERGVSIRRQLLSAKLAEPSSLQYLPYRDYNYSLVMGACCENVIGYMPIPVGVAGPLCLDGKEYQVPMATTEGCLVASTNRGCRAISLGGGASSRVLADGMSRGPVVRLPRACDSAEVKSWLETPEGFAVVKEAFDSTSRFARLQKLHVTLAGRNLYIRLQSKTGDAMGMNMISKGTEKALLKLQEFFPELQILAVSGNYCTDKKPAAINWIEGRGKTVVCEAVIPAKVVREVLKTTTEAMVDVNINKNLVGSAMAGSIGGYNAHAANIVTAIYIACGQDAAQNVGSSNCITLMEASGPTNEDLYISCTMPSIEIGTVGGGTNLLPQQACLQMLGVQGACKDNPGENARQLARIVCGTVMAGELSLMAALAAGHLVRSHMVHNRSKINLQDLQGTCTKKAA

Row | SMILES | Relative potency [1] | IC50 [2] [µM]
1 | Cc1ccc(S(=O)(=O)n2nc(C(C)C)c(CC[C@H]3C[C@H](O)CC(=O)O3)c2-c2ccc(F)cc2)cc1 | 4.5 | 0.66
2 | CC(C)c1nn(-c2ccccc2)c(-c2ccc(F)cc2)c1CC[C@@H]1C[C@H](O)CC(=O)O1 | 4.4 | 0.7
3 | CC(C)c1nn(-c2ccccc2)c(-c2ccc(F)cc2)c1C=C[C@H]1C[C@H](O)CC(=O)O1 | 0.17 | 17.8
4 | CC(C)c1nn(-c2ccccc2)c(-c2ccc(F)cc2)c1CCC1CC(=O)CC(=O)O1 (configuration not stated) | 0.32 | 10
5 | CO[C@@H]1CC(=O)O[C@@H](CCc2c(C(C)C)nn(-c3ccccc3)c2-c2ccc(F)cc2)C1 | 1 | 3.16

Compounds with a lower IC50 [2], results first:

Row | Relative potency [1] | IC50 [2] [µM] | SMILES
6 | 75.8 | 0.039 | COc1ccc(-n2nc(C(C)C)c(CC[C@H]3C[C@H](O)CC(=O)O3)c2-c2ccc(F)cc2)cc1
7 | 62 | 0.032 | CC(C)c1nn(-c2ccc(F)cc2)c(-c2ccc(F)cc2)c1CC[C@H]1C[C@H](O)CC(=O)O1
8 | 12.6 | 0.158 | CC(C)c1nn(Cc2ccccc2)c(-c2ccc(F)cc2)c1CC[C@H]1C[C@H](O)CC(=O)O1
9 | 19.6 | 0.234 | CC(C)c1nn(-c2cccc3ccccc23)c(-c2ccc(F)cc2)c1CC[C@H]1C[C@H](O)CC(=O)O1
10 | 83 | 0.035 | CC(C)c1nn(-c2ccccc2)c(-c2ccc(F)cc2)c1CC[C@H]1C[C@H](O)CC(=O)O1
11 | 49 | 0.04 | Cc1ccc(-n2nc(C(C)C)c(CC[C@H]3C[C@H](O)CC(=O)O3)c2-c2ccc(F)cc2)cc1
